ChEMBL document CHEMBL3853291, “Polycyclic Polyprenylated Derivatives from Hypericum uralum: Neuroprotective Effects and Antidepressant-like Activity of Uralodin A” (2016)

Columns and labels:
PC-12 [1] = test: Neuroprotective activity against corticosterone-induced cell injury in rat PC12 cells assessed as cell viability at 0.1 uM after 48 hrs by MTT assay (reference value: 55.6 +/- 0.87%); format: functional; settings: PC-12, 48 h, read-out: Activity
PC-12 [2] = test: Neuroprotective activity against corticosterone-induced cell injury in rat PC12 cells assessed as cell viability at 3 uM after 48 hrs by MTT assay (reference value: 55.6 +/- 0.87%); format: functional; settings: PC-12, 48 h, read-out: Activity
PC-12 [3] = test: Neuroprotective activity against corticosterone-induced cell injury in rat PC12 cells assessed as cell viability at 10 uM after 48 hrs by MTT assay (reference value: 55.6 +/- 0.87%); format: functional; settings: PC-12, 48 h, read-out: Activity
PC-12 [4] = test: Neuroprotective activity against corticosterone-induced cell injury in rat PC12 cells assessed as cell viability at 1 uM after 48 hrs by MTT assay (reference value: 55.6 +/- 0.87%); format: functional; settings: PC-12, 48 h, read-out: Activity
PC-12 [5] = test: Neuroprotective activity against corticosterone-induced cell injury in rat PC12 cells assessed as cell viability at 0.3 uM after 48 hrs by MTT assay (reference value: 55.6 +/- 0.87%); format: functional; settings: PC-12, 48 h, read-out: Activity
[6] = Antidepressant-like activity in LPS-induced ICR mouse assessed as decrease in immobility time at 25 mg/kg, ig qd for 5 days followed by LPS stimulation on 5th day injected 30 mins post last dose measured 24 hrs after stimulation monitored for last 4 mins by forced swim test relative to control; format: functional, organism-based; set-up: scale not given: the % may be the effect or the level left
Outline: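 Male ICR mice (18−22 g), 12 per group. Drug suspended in 0.03% CMC-Na and given intragastrically once daily for 5 days. LPS 0.5 mg/kg i.p. 30 min after the day-5 dose, with testing 24 h later. Mice swim 6 min at 25 ± 1 °C in a cylinder (20 cm high, 14 cm diameter, 10 cm water). Floating immobility scored over the last 4 min; mean ± SD.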

[7] = Antidepressant-like activity in LPS-induced ICR mouse assessed as decrease in immobility time at 25 mg/kg, ig qd for 5 days followed by LPS stimulation on 5th day injected 30 mins post last dose measured 24 hrs after stimulation monitored for last 4 mins by tail suspension test relative to control; format: functional, organism-based; set-up: scale not given: the % may be the effect or the level left
Outline: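 Male ICR mice (18−22 g), n = 12 per group, given drug in 0.03% CMC-Na intragastrically once daily for 5 days. LPS 0.5 mg/kg i.p. 30 min after the last dose, with the test 24 h later. Mice visually and acoustically isolated, taped ~1 cm from the tail tip, hung 50 cm above the floor for 6 min. Passive motionless hanging timed over the last 4 min; mean ± SD.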

[8] = Antidepressant-like activity in LPS-induced ICR mouse assessed as decrease in immobility time at 26 mg/kg, ig qd for 5 days followed by LPS stimulation on 5th day injected 30 mins post last dose measured 24 hrs after stimulation monitored for last 4 mins by tail suspension relative to control; format: functional, organism-based; set-up: scale not given: the % may be the effect or the level left
Outline: (§1)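 Male ICR mice (18−22 g), n = 12 per group. Dosed intragastrically once daily for 5 days as a suspension in 0.03% CMC-Na. On day 5, LPS 0.5 mg/kg i.p. was given 30 min after dosing. Tests were run 24 h after LPS. FST used a 20 × 14 cm cylinder with 10 cm water at 25 ± 1 °C, 6 min swim. TST suspended mice 50 cm high by the tail tape for 6 min. Immobility was scored over the last 4 min.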

[9] = Antidepressant-like activity in LPS-induced ICR mouse assessed as decrease in immobility time at 26 mg/kg, ig qd for 5 days followed by LPS stimulation on 5th day injected 30 mins post last dose measured 24 hrs after stimulation monitored for last 4 mins by forced swim test relative to control; format: functional, organism-based; set-up: scale not given: the % may be the effect or the level left; outline: as §1
[10] = Antidepressant-like activity in LPS-induced ICR mouse assessed as decrease in immobility time at 13 mg/kg, ig qd for 5 days followed by LPS stimulation on 5th day injected 30 mins post last dose measured 24 hrs after stimulation monitored for last 4 mins by tail suspension test relative to control; format: functional, organism-based; set-up: scale not given: the % may be the effect or the level left; outline: as §1
[11] = Antidepressant-like activity in LPS-induced ICR mouse assessed as decrease in immobility time at 13 mg/kg, ig qd for 5 days followed by LPS stimulation on 5th day injected 30 mins post last dose measured 24 hrs after stimulation monitored for last 4 mins by forced swim test relative to control; format: functional, organism-based; set-up: scale not given: the % may be the effect or the level left; outline: as §1

## CC(C)=CCC[C@]1(C)[C@@H](CC=C(C)C)C[C@]2(C[C@H](O)C(C)(C)O)C(=O)C(C(=O)C(C)C)=C3O[C@H](C(C)(C)O)C[C@@]31C2=O
PC-12 [1]
  viability at 0.1 µM: 72.3%
PC-12 [2]
  viability at 3 µM: 76.5%
PC-12 [3]
  viability at 10 µM: 71.5%
PC-12 [4]
  viability at 1 µM: 81.1%
PC-12 [5]
  viability at 0.3 µM: 80%

## CC(C)=CCC1=C2O[C@H](C(C)(C)O)CC[C@]3(C)[C@@H](CC=C(C)C)C[C@](C[C@H](O)C(C)(C)O)(C1=O)C(=O)[C@]23C(=O)c1ccccc1
PC-12 [1]
  viability at 0.1 µM: 55.9%
PC-12 [2]
  viability at 3 µM: 59.7%
PC-12 [3]
  viability at 10 µM: 53.2%
PC-12 [4]
  viability at 1 µM: 65%
PC-12 [5]
  viability at 0.3 µM: 57.5%

## CC(C)=CCC[C@]1(C)[C@@H](CC=C(C)C)C[C@]2(CC=C(C)C)C(=O)C3=C(OC(C)(C)[C@@H](O)C3)[C@@]1(C(=O)c1ccccc1)C2=O
PC-12 [1]
  viability at 0.1 µM: 70%
PC-12 [2]
  viability at 3 µM: 69%
PC-12 [3]
  viability at 10 µM: 65.9%
PC-12 [4]
  viability at 1 µM: 77.6%
PC-12 [5]
  viability at 0.3 µM: 80.8%

## CC(C)=CCC[C@]1(C)[C@@H](CC=C(C)C)C[C@]23C[C@H](C(C)(C)O)OC2=C(CC=C(C)C)C(=O)[C@@]1(C(=O)c1ccccc1)C3=O
PC-12 [1]
  viability at 0.1 µM: 82.9%
PC-12 [2]
  viability at 3 µM: 78%
PC-12 [3]
  viability at 10 µM: 86.6%
PC-12 [4]
  viability at 1 µM: 68.1%
PC-12 [5]
  viability at 0.3 µM: 72.8%

## CC(C)=CCC[C@]1(C)[C@@H](CC=C(C)C)C[C@]2(CC=C(C)C)C(=O)C(C(=O)c3ccccc3)=C3O[C@@H](C(C)(C)O)C[C@@]31C2=O
PC-12 [1]
  viability at 0.1 µM: 78.6%
PC-12 [2]
  viability at 3 µM: 77.7%
PC-12 [3]
  viability at 10 µM: 68.1%
PC-12 [4]
  viability at 1 µM: 78.5%
PC-12 [5]
  viability at 0.3 µM: 72.9%

## CC(C)=CCC[C@]1(C)[C@H](CC=C(C)C)C[C@]2(CC=C(C)C)C(=O)C(C(=O)C(C)C)=C3O[C@@H](C(C)(C)O)C[C@@]31C2=O
PC-12 [1]
  viability at 0.1 µM: 80.9%
PC-12 [2]
  viability at 3 µM: 63.8%
PC-12 [3]
  viability at 10 µM: 61%
PC-12 [4]
  viability at 1 µM: 77%
PC-12 [5]
  viability at 0.3 µM: 68.1%

## CC(C)=CCC[C@]1(C)[C@@H](CC=C(C)C)C[C@]2(CC=C(C)C)C(=O)C3=C(OC(C)(C)[C@H](O)C3)[C@@]1(C(=O)C(C)C)C2=O
PC-12 [1]
  viability at 0.1 µM: 80.3%
PC-12 [2]
  viability at 3 µM: 91.5%
PC-12 [3]
  viability at 10 µM: 75.1%
PC-12 [4]
  viability at 1 µM: 81.8%
PC-12 [5]
  viability at 0.3 µM: 61.4%

## CC(C)=CCC[C@]1(C)[C@@H](CC=C(C)C)C[C@]2(CC=C(C)C)C(=O)C(C(=O)c3ccccc3)=C3O[C@H](C(C)(C)O)C[C@@]31C2=O
PC-12 [1]
  viability at 0.1 µM: 76.7%
PC-12 [2]
  viability at 3 µM: 81.1%
PC-12 [3]
  viability at 10 µM: 74.1%
PC-12 [4]
  viability at 1 µM: 76.6%
PC-12 [5]
  viability at 0.3 µM: 81.8%

## CC(C)=CCC1=C2O[C@H](C(C)(C)O)CC[C@]3(C)[C@@H](C[C@H](O)C(C)(C)O)C[C@](CC=C(C)C)(C1=O)C(=O)[C@]23C(=O)C(C)C
PC-12 [1]
  viability at 0.1 µM: 91.7%
PC-12 [2]
  viability at 3 µM: 90.7%
PC-12 [3]
  viability at 10 µM: 72.9%
PC-12 [4]
  viability at 1 µM: 93.5%
PC-12 [5]
  viability at 0.3 µM: 84.4%

## CC(C)=CCC[C@]1(C)[C@@H](CC=C(C)C)C[C@]2(C[C@H](O)C(C)(C)O)C(=O)C3=C(OC(C)(C)[C@@H](O)C3)[C@@]1(C(=O)c1ccccc1)C2=O
PC-12 [1]
  viability at 0.1 µM: 77.9%
PC-12 [2]
  viability at 3 µM: 72.5%
PC-12 [3]
  viability at 10 µM: 80.9%
PC-12 [4]
  viability at 1 µM: 78.5%
PC-12 [5]
  viability at 0.3 µM: 77.7%

## CC(C)=CCC[C@]1(C)[C@@H](CC=C(C)C)C[C@@]2(CC=C(C)C)C(=O)[C@]1(C(=O)c1ccccc1)C(=O)C1=C2O[C@H](C(C)(C)O)C1
PC-12 [1]
  viability at 0.1 µM: 69.9%
PC-12 [2]
  viability at 3 µM: 74.4%
PC-12 [3]
  viability at 10 µM: 57%
PC-12 [4]
  viability at 1 µM: 72.2%
PC-12 [5]
  viability at 0.3 µM: 77.7%

## CNCCC(Oc1ccc(C(F)(F)F)cc1)c1ccccc1 (stereo unspecified) [FLUOXETINE]
PC-12 [1]
  viability at 0.1 µM: 77.7%
PC-12 [2]
  viability at 3 µM: 59.1%
PC-12 [3]
  viability at 10 µM: 69.6%
[6]
  Activity: 33.7%
PC-12 [4]
  viability at 1 µM: 70.1%
PC-12 [5]
  viability at 0.3 µM: 66.2%
[7]
  Activity: 23.1%

## CC(C)=CCC[C@]1(C)[C@@H](CC=C(C)C)C[C@]23C[C@@H](C(C)(C)O)OC2=C(CC=C(C)C)C(=O)[C@@]1(C(=O)C(C)C)C3=O
PC-12 [1]
  viability at 0.1 µM: 77.2%
PC-12 [2]
  viability at 3 µM: 77.7%
PC-12 [3]
  viability at 10 µM: 85.2%
PC-12 [4]
  viability at 1 µM: 79.7%
PC-12 [5]
  viability at 0.3 µM: 79.9%

## CC(C)=CCC[C@]1(C)[C@@H](CC=C(C)C)C[C@]23C[C@@H](C(C)(C)O)OC2=C(CC=C(C)C)C(=O)[C@@]1(C(=O)c1ccccc1)C3=O
PC-12 [1]
  viability at 0.1 µM: 85.7%
PC-12 [2]
  viability at 3 µM: 90.2%
PC-12 [3]
  viability at 10 µM: 85.3%
[8]
  Activity: 12.6%
PC-12 [4]
  viability at 1 µM: 85.9%
PC-12 [5]
  viability at 0.3 µM: 87.1%
[9]
  Activity: 28.1%
[10]
  Activity: 6.6%
[11]
  Activity: 21.4%

## CC(C)=CCC[C@]1(C)[C@@H](CC=C(C)C)C[C@]2(CC=C(C)C)C(=O)C3=C(OC(C)(C)[C@H](O)C3)[C@@]1(C(=O)c1ccccc1)C2=O
PC-12 [1]
  viability at 0.1 µM: 78.6%
PC-12 [2]
  viability at 3 µM: 82.2%
PC-12 [3]
  viability at 10 µM: 68.9%
PC-12 [4]
  viability at 1 µM: 86.3%
PC-12 [5]
  viability at 0.3 µM: 86.8%

## CC(C)=CCC1=C2O[C@H](C(C)(C)O)CC[C@]3(C)[C@@H](CC=C(C)C)C[C@](CC=C(C)C)(C1=O)C(=O)[C@]23C(=O)c1ccccc1
PC-12 [1]
  viability at 0.1 µM: 83.4%
PC-12 [2]
  viability at 3 µM: 81.6%
PC-12 [3]
  viability at 10 µM: 84.2%
PC-12 [4]
  viability at 1 µM: 83.5%
PC-12 [5]
  viability at 0.3 µM: 82.7%

## CC(C)=CCC[C@]1(C)[C@@H](CC=C(C)C)C[C@@]2(CC=C(C)C)C(=O)[C@]1(C(=O)c1ccccc1)C(=O)C1=C2O[C@@H](C(C)(C)O)C1
PC-12 [1]
  viability at 0.1 µM: 55.6%
PC-12 [2]
  viability at 3 µM: 72.9%
PC-12 [3]
  viability at 10 µM: 75.9%
PC-12 [4]
  viability at 1 µM: 74.7%
PC-12 [5]
  viability at 0.3 µM: 56.6%
